Measurements from ChEMBL document CHEMBL2163267, “Novel N-linked aminopiperidine inhibitors of bacterial topoisomerase type II with reduced pK(a): antibacterial agents with an improved safety profile” (J Med Chem, 2012).
Values after ≈ are worked out from the molar mass of the structure shown.

Key:
[1] = system: Streptococcus pneumoniae; test: Antibacterial activity against penicillin-susceptible Streptococcus pneumoniae D39 after 18 to 24 hrs by CLSI broth microdilution method; type: functional
[2] = system: Escherichia coli; test: Antibacterial activity against Escherichia coli W3110 after 18 to 24 hrs by CLSI broth microdilution method; type: functional
[3] = system: Pseudomonas aeruginosa; test: Antibacterial activity against Pseudomonas aeruginosa PAO1 after 18 to 24 hrs by CLSI broth microdilution method; type: functional
[4] = system: Staphylococcus aureus; test: Antibacterial activity against methicillin-susceptible Staphylococcus aureus after 18 to 24 hrs by CLSI broth microdilution method; type: functional
[5] = Fraction unbound in human plasma at 10 uM by equilibrium dialysis method; type: ADME, cell-free
How it was run: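 Equilibrium dialysis. Compound at 10 μM in the plasma (donor) chamber against phosphate buffer, rotated at 37 °C for 16 h. Drug in the plasma and buffer samples quantified by LC-MS/MS after methanol protein precipitation with internal standard. Standard curve 10 nM to 10 μM.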

[6] = Dissociation constant, pKa of the compound by pH metric assay; type: physicochemical
How it was run: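 pH-metric titration on an automated titrator, run in triplicate. Accuracy about 0.02 log units.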

[7] = Octanol-phosphate buffer partition coefficient, log D of the compound at pH 7.4 by shake flask method; type: physicochemical
How it was run: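 Shake-flask partition between n-octanol and 10 mM phosphate buffer at pH 7.4. Shaken 1 h at 1200 rpm to reach equilibrium. Phases analysed by LC/UV, with MS for mass confirmation.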

[8] = Inhibition of Escherichia coli DNA topoisomerase 4 subunit ParC/DNA topoisomerase 4 subunit ParE ATPase activity after 24 hrs by malachite green staining-based colorimetric assay
[9] = target: T1, Voltage-gated inwardly rectifying potassium channel KCNH2 (Homo sapiens, UniProt Q12809); test: Inhibition of human ERG by Ionworks assay
T1 sequence (Q12809 whole entry): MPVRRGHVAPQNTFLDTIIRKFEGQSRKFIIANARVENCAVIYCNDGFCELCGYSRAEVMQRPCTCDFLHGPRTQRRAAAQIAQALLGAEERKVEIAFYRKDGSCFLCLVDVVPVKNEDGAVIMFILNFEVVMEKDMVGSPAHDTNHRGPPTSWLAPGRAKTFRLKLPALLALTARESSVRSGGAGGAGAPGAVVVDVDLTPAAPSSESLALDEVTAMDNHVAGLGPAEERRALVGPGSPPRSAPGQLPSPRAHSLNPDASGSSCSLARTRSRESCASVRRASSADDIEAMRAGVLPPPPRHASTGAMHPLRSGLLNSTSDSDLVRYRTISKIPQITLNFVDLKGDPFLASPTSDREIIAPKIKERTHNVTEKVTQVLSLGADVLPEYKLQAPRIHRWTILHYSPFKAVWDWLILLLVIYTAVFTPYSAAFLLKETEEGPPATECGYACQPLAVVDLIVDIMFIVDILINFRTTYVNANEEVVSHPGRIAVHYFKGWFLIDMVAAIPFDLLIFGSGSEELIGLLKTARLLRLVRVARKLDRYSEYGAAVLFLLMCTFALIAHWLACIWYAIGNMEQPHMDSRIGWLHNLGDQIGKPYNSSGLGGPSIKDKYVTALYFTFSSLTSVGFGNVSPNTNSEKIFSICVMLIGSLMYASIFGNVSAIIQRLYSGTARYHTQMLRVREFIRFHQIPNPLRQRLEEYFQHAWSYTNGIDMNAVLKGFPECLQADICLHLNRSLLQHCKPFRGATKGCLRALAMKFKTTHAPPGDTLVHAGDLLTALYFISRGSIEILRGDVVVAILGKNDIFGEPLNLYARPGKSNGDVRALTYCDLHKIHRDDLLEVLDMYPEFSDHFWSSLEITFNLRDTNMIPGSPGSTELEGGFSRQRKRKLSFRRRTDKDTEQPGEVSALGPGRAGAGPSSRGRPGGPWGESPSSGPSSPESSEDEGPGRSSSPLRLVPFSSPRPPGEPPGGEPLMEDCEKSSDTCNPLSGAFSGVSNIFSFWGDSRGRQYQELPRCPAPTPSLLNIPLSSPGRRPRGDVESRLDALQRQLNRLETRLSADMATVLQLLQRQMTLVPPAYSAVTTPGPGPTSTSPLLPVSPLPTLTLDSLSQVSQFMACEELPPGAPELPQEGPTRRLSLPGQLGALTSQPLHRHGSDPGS

[10] = target: T1, Voltage-gated inwardly rectifying potassium channel KCNH2; test: Displacement of [3H]-astemizole from human ERG expressed in HEK293 cells after 60 mins by liquid scintillation counter; type: cell-based
[11] = system: Staphylococcus aureus; test: Antibacterial activity against linezolid-resistant Staphylococcus aureus ARC 3583 after 18 to 24 hrs by CLSI broth microdilution method; type: functional
How it was run: (§1)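 CLSI broth microdilution in Mueller Hinton Broth 2. Inocula prepared from blood agar plates grown at 35 °C for 18–24 h. Compound in DMSO, 2% DMSO final, 11 doubling dilutions from 64 to 0.06 μg/mL. Plates read at 620 nm.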

[12] = system: Staphylococcus aureus; test: Antibacterial activity against vancomycin-resistant Staphylococcus aureus ARC 3186 after 18 to 24 hrs by CLSI broth microdilution method; type: functional; how it was run: as §1

| SMILES | MIC [1] [µg/mL] | MIC [2] [µg/mL] | MIC [3] [µg/mL] | MIC [4] [µg/mL] | fraction unbound at 10 µM [5] | pKa [6] | logD [7] | IC50 [8] [µM] | IC50 [9] [µM] | IC50 [10] [µM] | MIC [11] [µg/mL] | MIC [12] [µg/mL] |
| --- | --- | --- | --- | --- | --- | --- | --- | --- | --- | --- | --- | --- |
| COc1ccc2ncc(=O)n(CCN3CC[C@H](NCc4ccc5c(n4)NC(=O)CO5)[C@H](F)C3)c2c1 | 0.13 (≈ 0.269 µM) | 0.5 (≈ 1.04 µM) | 8 (≈ 16.6 µM) | 0.03 (≈ 0.0622 µM) | – | – | – | – | – | – | – | – |
| N#Cc1ccc2ccc(=O)n(CCN3CC[C@H](NCc4cc5c(cn4)OCCO5)[C@H](O)C3)c2c1 | – | 1 (≈ 2.17 µM) | > 8 | 0.06 (≈ 0.13 µM) | 0.19 | 8 | 0.46 | 0.025 | 156 | – | – | – |
| N#Cc1ccc2ccc(=O)n(CCN3CC[C@@H](NCc4cc5c(cn4)OCCO5)[C@@H](O)C3)c2c1 | – | 1 (≈ 2.17 µM) | > 8 | 0.06 (≈ 0.13 µM) | 0.24 | – | 0.45 | 0.041 | 117 | – | – | – |
| N#Cc1ccc2ccc(=O)n(CCN3CC[C@H](NCc4ccc5c(n4)NC(=O)CO5)[C@H](O)C3)c2c1 | – | 0.5 (≈ 1.05 µM) | 2 (≈ 4.21 µM) | 0.25 (≈ 0.527 µM) | 0.21 | – | 0.11 | 0.017 | – | – | – | – |
| N#Cc1ccc2ccc(=O)n(CCN3CC[C@@H](NCc4ccc5c(n4)NC(=O)CO5)[C@@H](O)C3)c2c1 | – | 0.5 (≈ 1.05 µM) | 2 (≈ 4.21 µM) | 0.5 (≈ 1.05 µM) | 0.18 | – | 0.1 | 0.015 | – | – | – | – |
| COc1ccc2ncc(=O)n(CCN3CC[C@H](NCc4cc5c(cn4)OCCO5)[C@H](O)C3)c2c1 | – | 0.5 (≈ 1.07 µM) | 8 (≈ 17.1 µM) | 0.03 (≈ 0.0642 µM) | 0.19 | – | – | 0.005 | – | – | – | – |
| COc1ccc2ncc(=O)n(CCN3CC[C@@H](NCc4cc5c(cn4)OCCO5)[C@@H](O)C3)c2c1 | – | 1 (≈ 2.14 µM) | > 8 | 0.06 (≈ 0.128 µM) | 0.14 | 7.97 | – | 0.006 | – | – | – | – |
| COc1ccc2ncc(=O)n(CCN3CC[C@H](NCc4ccc5c(n4)NC(=O)CO5)[C@H](O)C3)c2c1 | – | 0.25 (≈ 0.52 µM) | 2 (≈ 4.16 µM) | 0.06 (≈ 0.125 µM) | 0.14 | – | 0.39 | 0.017 | 172 | – | – | – |
| COc1ccc2ncc(=O)n(CCN3CC[C@@H](NCc4ccc5c(n4)NC(=O)CO5)[C@@H](O)C3)c2c1 | – | 0.25 (≈ 0.52 µM) | 2 (≈ 4.16 µM) | 0.13 (≈ 0.271 µM) | 0.05 | – | 0.37 | 0.023 | 152 | – | – | – |
| CO[C@H]1CN(CCn2c(=O)ccc3ccc(C#N)cc32)CC[C@H]1NCc1cc2c(cn1)OCCO2 | 0.13 (≈ 0.273 µM) | 4 (≈ 8.41 µM) | > 8 | 0.13 (≈ 0.273 µM) | 0.54 | 7.99 | 0.63 | 0.055 | 174 | – | – | – |
| CO[C@H]1CN(CCn2c(=O)ccc3ccc(C#N)cc32)CC[C@H]1NCc1ccc2c(n1)NC(=O)CO2 | 0.5 (≈ 1.02 µM) | 1 (≈ 2.05 µM) | 8 (≈ 16.4 µM) | 0.13 (≈ 0.266 µM) | 0.5 | – | 0.32 | 0.028 | – | – | – | – |
| COc1ccc2ncc(=O)n(CCN3CC[C@@H](NCc4cc5c(cn4)OCCO5)[C@@H](OC)C3)c2c1 | 0.13 (≈ 0.27 µM) | 4 (≈ 8.31 µM) | > 8 | 0.06 (≈ 0.125 µM) | 0.33 | 8.01 | 0.9 | 0.076 | 75 | – | – | – |
| COc1ccc2ncc(=O)n(CCN3CC[C@@H](NCc4ccc5c(n4)NC(=O)CO5)[C@@H](OC)C3)c2c1 | 0.25 (≈ 0.506 µM) | 1 (≈ 2.02 µM) | 4 (≈ 8.09 µM) | 0.06 (≈ 0.121 µM) | 0.28 | 8.17 | – | 0.076 | 88 | – | – | – |
| N#Cc1ccc2ccc(=O)n(CCN3CC[C@@H](NCc4cc5c(cn4)OCCO5)[C@@H](F)C3)c2c1 | 0.13 (≈ 0.28 µM) | 4 (≈ 8.63 µM) | > 8 | 0.13 (≈ 0.28 µM) | 0.2 | – | 0.97 | 0.06 | 199 | > 200 | – | – |
| COc1ccc2ncc(=O)n(CCN3CC[C@@H](NCc4ccc5c(n4)NC(=O)CO5)[C@@H](F)C3)c2c1 | 0.13 (≈ 0.269 µM) | 0.5 (≈ 1.04 µM) | 8 (≈ 16.6 µM) | 0.03 (≈ 0.0622 µM) | 0.25 | – | 0.83 | – | – | – | – | – |
| CO[C@H]1CN(CCn2c(=O)ccc3ccc(C#N)cc32)CC[C@@H]1NCc1cc2c(cn1)OCCO2 (single isomer, unassigned; enantiomer 1) | 0.5 (≈ 1.05 µM) | 8 (≈ 16.8 µM) | > 8 | 0.25 (≈ 0.526 µM) | 0.13 | 7.25 | 1.07 | 0.096 | 176 | – | – | – |
| CO[C@@H]1CN(CCn2c(=O)ccc3ccc(C#N)cc32)CC[C@H]1NCc1ccc2c(n1)NC(=O)CO2 (single isomer, unassigned; enantiomer 1) | 0.25 (≈ 0.512 µM) | 2 (≈ 4.09 µM) | > 8 | 0.13 (≈ 0.266 µM) | 0.27 | 7.53 | 0.81 | 0.035 | – | – | – | – |
| COc1ccc2ncc(=O)n(CCN3CC[C@H](NCc4cc5c(cn4)OCCO5)[C@@H](OC)C3)c2c1 (single isomer, unassigned; enantiomer 1) | 0.25 (≈ 0.519 µM) | 8 (≈ 16.6 µM) | > 8 | 0.25 (≈ 0.519 µM) | 0.11 | 7 | 1.27 | 0.113 | 93 | – | – | – |
| COc1ccc2ncc(=O)n(CCN3CC[C@@H](NCc4ccc5c(n4)NC(=O)CO5)[C@H](OC)C3)c2c1 (single isomer, unassigned; enantiomer 1) | 0.13 (≈ 0.263 µM) | 1 (≈ 2.02 µM) | 8 (≈ 16.2 µM) | 0.03 (≈ 0.0607 µM) | 0.18 | 7.45 | – | 0.045 | 27 | – | – | – |
| COc1ccc2ncc(=O)n(CCN3CC[C@H](NCc4ccc5c(n4)NC(=O)CO5)[C@@H](F)C3)c2c1 (single isomer, unassigned; enantiomer B) | 0.06 (≈ 0.124 µM) | 0.5 (≈ 1.04 µM) | 4 (≈ 8.29 µM) | < 0.01 | 0.04 | 6.86 | 1.38 | < 0.009 | – | – | – | – |
| COc1ccc2ncc(=O)n(CCN3CC[C@@H](NCc4cc5c(cn4)OCCO5)[C@H](O)C3)c2c1 (single isomer, unassigned; enantiomer B) | 0.06 (≈ 0.128 µM) | 2 (≈ 4.28 µM) | > 8 | 0.06 (≈ 0.128 µM) | 0.18 | 7.4 | – | 0.003 | – | – | – | – |
| N#Cc1ccc2ccc(=O)n(CCN3CC[C@H](NCc4cc5c(cn4)OCCO5)[C@@H](F)C3)c2c1 (single isomer, unassigned; enantiomer B) | 0.25 (≈ 0.539 µM) | 8 (≈ 17.3 µM) | > 8 | 0.13 (≈ 0.28 µM) | 0.09 | 6.66 | 1.53 | 0.016 | 122 | 57 | – | – |
| COc1ccc2ncc(=O)n(CCN3CC[C@H](NCc4cc5c(cn4)OCCO5)[C@@H](F)C3)c2c1 (single isomer, unassigned; enantiomer B) | 0.13 (≈ 0.277 µM) | 8 (≈ 17 µM) | > 8 | 0.06 (≈ 0.128 µM) | 0.09 | 6.46 | 1.68 | 0.026 | – | – | – | – |
| CC(=O)NC[C@H]1CN(c2ccc(N3CCOCC3)c(F)c2)C(=O)O1 [LINEZOLID] | – | – | – | – | – | – | – | – | – | – | 16 (≈ 47.4 µM) | 1 (≈ 2.96 µM) |
| CN[C@H](CC(C)C)C(=O)N[C@H]1C(=O)N[C@@H](CC(N)=O)C(=O)N[C@H]2C(=O)N[C@H]3C(=O)N[C@H](C(=O)N[C@H](C(=O)O)c4cc(O)cc(O)c4-c4cc3ccc4O)[C@H](O)c3ccc(c(Cl)c3)Oc3cc2cc(c3O[C@@H]2O[C@H](CO)[C@@H](O)[C@H](O)[C@H]2O[C@H]2C[C@](C)(N)[C@H](O)[C@H](C)O2)Oc2ccc(cc2Cl)[C@H]1O [VANCOMYCIN] | – | – | – | – | – | – | – | – | – | – | – | > 64 |
